This excerpt belongs to a sample that is enriched for hits.
CHOP UPR activ: apoptotic UPR (CHOP) activation; AID 449763; 330,000 compounds, 0.34% hits; activation, % at 10 µM; CHO-CHOP luciferase reporter, luminescence; percent of tunicamycin response over DMSO baseline;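 active = at 10 µM dose, activation of 40% or more, normalized to positive control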
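Test system: CHO CHOP reporter cells. Input: 500 CHO-CHOP cells per well. Medium: F12 with 10% FBS. Technique: luciferase luminescence. Measure: percent activation relative to tunicamycin control. Dosing: 10 µM compound, 0.5% DMSO. Timing: 16-18 h cell attachment, then 6 h compound exposure, 37 °C.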
FXN GAA850 act: frataxin GAA850 promoter activation; HEK293 lucGAA850 FXN promoter luciferase reporter, 24 h; percent of 10 µM SAHA response; activation, % at 6 µM; 360,000 compounds, 0.56% hits; AID 540364;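 active = activation above the average of all compounds screened plus 3 SD, cutoff fixed separately per campaign, cut at about 7.5% in these data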
CHOP inhibitor: CHOP inhibition in unfolded protein response. CHO-K1 CHOP-promoter luciferase, tunicamycin-induced, 15-18 h. inhibition, % at 10 µM. 220,000 compounds, 3.8% hits. AID 2732;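 active = compounds that reduced the stress-induced luciferase reporter signal by more than about 70% of percent inhibition, limit read from the data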
UPR XBP1 act: activators of adaptive arm of unfolded protein response (XBP1). CHO-XBP1 luciferase reporter, IRE1-XBP1 UPR activation, luminescence; percent of tunicamycin response, DMSO as zero. activation, % at 20 µM. 330,000 compounds, 0.33% hits. AID 463104;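 active = versus positive control, 20 µM dose yields 30% or more activation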
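Test system: CHO-XBP1 luciferase reporter cells | Buffer or medium: Serum-containing F12 medium, 10% FBS | Schedule: 6 h compound exposure at 37 °C, 5% CO2 | Detection: Steady-Glo luciferase glow luminescence, 10 min after reagent addition | Read-out basis: Activation, % of tunicamycin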
Hits are given with their value; i = inactive; nt = not tested or not shown.

SMILES	CHOP UPR activ	FXN GAA850 act	CHOP inhibitor	UPR XBP1 act
COc1cc(-c2cnc3c(NC=O)cc(-c4ccsc4)cn23)cc(OC)c1OC	nt	i	nt	nt
CC1(C(=O)NS(=O)(=O)c2cccc(OC(F)F)c2)CCN1C(=O)CCc1cccs1 (centres undefined)	nt	i	nt	nt
CCOc1ccc(NC(=O)CN2C(=O)COc3ccc(Cl)cc32)cc1	i	i	76	i
Cc1cc(/C=C2/NC(=O)N(Cc3ccccc3F)C2=O)c(C)n1C(C)C	i	i	72	i
O=C(CSc1ccccc1)Nc1ccc(-c2nc3ccccc3[nH]2)cc1	i	i	94.5	i
O=C(CCN1C(=O)/C(=C/c2ccccc2)SC1=S)Nc1ccccn1	i	i	nt	i
COc1ccccc1-n1nnnc1SCC(=O)Nc1cc(C)on1	i	i	70.2	i
NC(=O)CC(NC(=O)Cc1ccc(Br)cc1)c1ccc(NC2CCCCCCC2)c([N+](=O)[O-])c1 (centres undefined)	nt	i	nt	nt
CC(=O)N(c1ccccc1)c1ccccc1[N+](=O)[O-]	nt	i	nt	nt
O=Nc1ccc(NO)c2ccccc12	nt	i	nt	nt
COc1ccc(/C=C/C(=O)OCC(=O)N2c3ccccc3CC2C)c(OC)c1 (centres undefined)	nt	i	nt	nt
Cc1ccc(Nc2cc(C)nn2-c2nc(C)cc(=O)[nH]2)cc1	190	i	nt	i
CCN1CCc2c(sc(NC(=O)Nc3ccc(Cl)c(Cl)c3)c2C(N)=O)C1	nt	i	70	nt
NC(=O)CC(NC(=O)Cc1cccc2ccccc12)c1ccc(NC2CCCCCC2)c([N+](=O)[O-])c1 (centres undefined)	i	i	96	i
CC(C)(C)c1ccc(/C=N/OCC(=O)NCc2ccc(F)cc2)cc1	i	i	75.1	i
Cc1ccc(C2=NC(=O)/C(=C/c3cc(O)c(O)c(Br)c3)S2)cc1	i	i	72	i
CC1(C)CC(=O)C2=C(C1)OC1=C(C(=O)CC(C)(C)C1)C2c1ccccc1Cl	nt	i	nt	nt
Cc1cc(Cl)ccc1-c1cc2nc(NCCCN(C)C)n(C)c(=O)c2s1	nt	i	nt	nt
O=C1CC(c2cccc(Br)c2)c2cc3c(cc2N1)CCC3 (centres undefined)	i	i	107.5	i
O=C1CC(SC(=Nc2ccccc2)Nc2ccccc2)C(=O)N1c1ccc(Cl)c(Cl)c1 (centres undefined)	i	i	90	i
O=C(c1nc2ccc(Cl)cn2c1CN1CCC[C@H]1CO)N1CCc2ccccc2C1	nt	i	nt	nt
CCC1CCCCN1c1nc2c(C=O)c(C)nn2c2ccccc12 (centres undefined)	i	i	89	i
O=C(CSc1nc2c(cnn2-c2ccccc2)c(=O)[nH]1)N1CCCCC1	i	i	i	i
N#Cc1c(-c2ccc(F)cc2)cc(-c2cccnc2)nc1N	i	i	88	i
CC1(C(=O)Nc2cccc3cccnc23)CCN1Cc1cccc2c1OCO2 (centres undefined)	nt	i	nt	nt
SMILES	CHOP UPR activ	FXN GAA850 act	CHOP inhibitor	UPR XBP1 act
Cn1c(=O)c(C(=O)CN2CCCc3ccccc32)c(N)n(Cc2ccccc2)c1=O	i	i	77	i
O=C(COc1ccc(F)cc1)N1c2ccccc2CCc2ccccc21	i	i	i	i
Cc1cccc(NC(=O)c2nc[nH]c2C(=O)N[C@H](C)CO)c1	nt	i	nt	nt
CC(C(=O)N1CCCC1)N(c1ccc(Cl)cc1)S(C)(=O)=O (centres undefined)	nt	i	nt	nt
NC(=O)CC(NC(=O)Cc1cccc2ccccc12)c1ccc(NC2CCCCCCC2)c([N+](=O)[O-])c1 (centres undefined)	i	i	75	i
O=S(=O)(NCCNC/C=C/c1ccc(Br)cc1)c1cccc2cnccc12	nt	nt	95.4	nt
CCOc1ccc(N=Cc2ccc([N+](=O)[O-])cc2)c(O)c1	nt	i	nt	nt
O=C1CC(c2cc(F)ccc2F)c2cc3c(cc2N1)CCC3 (centres undefined)	i	i	71.3	i
COc1ccc(OC)c(NC(=O)CCNC(=O)N2CC(=O)Nc3ccccc32)c1	nt	i	nt	nt
Cc1cc(Br)ccc1NC(=O)CN1C(=O)C2C3CC(c4ccccc4)C(C3)C2C1=O (centres undefined)	i	i	84.6	i
COc1ccc(-c2nc(CSCC(=O)NCc3ccc4c(c3)OCO4)c(C)o2)cc1OC	i	i	i	i
CCOc1ccc2oc(C(=O)OCC(=O)NC(=O)NC3CCCC3)c(C)c2c1	i	i	72.6	i
O=C1/C(=C/c2ccc([N+](=O)[O-])cc2)C=C(c2ccccc2)N1c1ccccc1	i	i	i	i

Compound activity deposited in PubChem BioAssay by several laboratories.
